TAAR1 antag = antagonists of human TAAR1; CHO RD-HGA16 TAAR1, Fluo-8 calcium fluorescence, antagonist; 360,000 compounds, 1.5% hits; Q96RJ0; inhibition, % at 3 µM;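 active = inhibition above a per-plate cutoff, the mean inhibition of test compounds on that plate plus 3 SD, cut at about 49% in these data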;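 also: 0% = DMSO plus EC80 beta-PEA response and 100% = DMSO alone without agonist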
Target sequence (Q96RJ0 whole entry, looked up): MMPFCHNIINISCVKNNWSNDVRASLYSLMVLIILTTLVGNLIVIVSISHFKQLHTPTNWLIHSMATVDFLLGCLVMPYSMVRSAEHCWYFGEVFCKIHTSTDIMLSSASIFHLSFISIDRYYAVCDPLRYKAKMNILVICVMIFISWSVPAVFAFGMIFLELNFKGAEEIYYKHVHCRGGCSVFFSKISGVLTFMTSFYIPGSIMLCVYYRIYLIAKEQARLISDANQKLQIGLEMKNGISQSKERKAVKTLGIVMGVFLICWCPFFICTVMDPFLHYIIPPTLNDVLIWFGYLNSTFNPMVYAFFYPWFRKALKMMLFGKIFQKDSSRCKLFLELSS
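Assay system: RD-HGA16 CHO cells with stable hTAAR1 and Gα16 / Reagent: EC80 β-phenethylamine stimulus / Doses: 3 µM, single point / Timing: dye loading 75 min at 37 °C, then 30 min room temperature / Measured by: Fluo-8 intracellular calcium dye fluorescence, real-time kinetic reads / Controls: vehicle wells and EC80 agonist wells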
TAAR1 agonist = human TAAR1 agonism | Q96RJ0 | CHO RD-HGA16 TAAR1, Fluo-8 calcium fluorescence; vehicle wells 0%, saturating PEA agonist 100% | activation, % at 3 µM | 360,000 compounds, 0.99% hits | AID 624467;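 active = activation above the mean activation of all test compounds in the run plus 3 SD, cut at about 38% in these data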
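Signal – calcium-sensitive Fluo-8 signal, excitation 470-495, emission 515-575 nm · System – RD-HGA16 (CHO) cells co-expressing Gα16 and hTAAR1 · Incubation – 17-24 h seeding, 75 min 37 °C dye, 30 min RT · Compound dosing – 3 µM single concentration · Repeats – no replicates (n 1)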
CHRM1 antagonist = blocks human M1 muscarinic receptor; AID 588852; P11229; 360,000 compounds, 1.3% hits; CHO-K1 hM1, Fluo-8 calcium fluorescence, ACh EC80 antagonist; inhibition, % at 3 µM;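 active = percent inhibition above its own plate's cutoff, namely the mean of that plate's compound wells plus 3 SD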;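 also: peak over basal fluorescence ratio during 140 s after agonist addition; 0% = ACh EC80 plus DMSO and 100% = DMSO alone without agonist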
CHRM1 PAM = human CHRM1 positive allosteric modulation. CHO-K1 hM1, Fluo-8 calcium fluorescence, ACh EC20; 0% = ACh EC20, 100% = maximal ACh. activation, % at 3 µM. 360,000 compounds, 0.088% hits. AID 588819; in the data active = activation above about 19%, passing the limit was not always enough
M1 ag = agonists of human M1 muscarinic receptor | P11229 | CHO-K1 hM1, Fluo-8 calcium fluorescence, agonist mode; 0% DMSO, 100% acetylcholine EC100 | activation, % at 3 µM | 360,000 compounds, 0.33% hits | AID 588814;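 active = activation above the run's mean compound activation plus 3 SD, cut at about 16% in these data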;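 also: peak over basal fluorescence ratio within a 140 s kinetic read after compound addition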
TAAR1 ag conf = confirmation of human TAAR1 agonists; CHO RD-HGA16 TAAR1, Fluo-8 calcium fluorescence; scaled: DMSO 0%, maximal phenethylamine 100%; activation, % at 3 µM; 2,400 compounds, 82% hits; shares compounds with TAAR1 agonist;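 active = activation above a cutoff set at the run's mean compound activation plus 3 SD, cut at about 39% in these data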
Ga16 ag counter = counter-screen for TAAR1 agonists: nonselective agonists in parental cells; shares compounds with TAAR1 agonist; CHO-Ga16 parental, Fluo-8 calcium fluorescence; normalized to maximal ATP response, DMSO zero; activation, % at 3 µM; 2,400 compounds, 50% hits; AID 651787;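 active = activation above the run cutoff, the mean activation over all tested wells plus 3 SD, cut at about 12% in these data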;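 also: 0% = DMSO wells and 100% = maximal ATP response on the peak over basal ratio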
TAAR1 desens = human TAAR1 agonist that also desensitizes the receptor | inhibition, % at 3 µM | 2,400 compounds, 46% hits | CHO RD-HGA16 hTAAR1, Fluo-8 calcium, beta-PEA response inhibition | shares compounds with TAAR1 agonist;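 active = inhibition above the run cutoff, the mean inhibition of all test compounds plus 3 SD, cut at about 49% in these data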;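 also: beta-PEA stimulus applied at its EC80; loss of beta-PEA calcium signal after compound pretreatment read as receptor desensitization; 0% = DMSO with beta-PEA at EC80 and 100% = DMSO alone without agonist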
Ga16 antag count = counter-screen for TAAR1 agonists: nonselective Ga16 antagonists. shares compounds with TAAR1 agonist. 2,400 compounds, 39% hits. inhibition, % at 3 µM. AID 651952. CHO-Ga16 ATP-induced calcium, Fluo-8 fluorescence;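 active = inhibition above the plate's mean compound inhibition plus 3 SD, computed per plate, cut at about 22% in these data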;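 also: 0% = EC80 ATP with DMSO and 100% = DMSO wells without ATP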
* marks the source's active call; other numbers are inactive results. Rows were chosen to be rich in hits. Some 3.4% of all compounds tested hit in one or more screens of this group.

Results for COc1ccc(C(C)NC(=S)NCc2ccc(F)cc2)cc1OC (stereo unspecified) ?
TAAR1 antag: -11; TAAR1 agonist: 6; CHRM1 antagonist: -6; CHRM1 PAM: 12; M1 ag: -2

What do the screens show for `O=C(NCC(=O)N(c1ccc(F)cc1)C(C(=O)NCC1CCCO1)c1ccccc1)c1ccco1` (stereo unspecified)?
TAAR1 antag: 25; TAAR1 agonist: 9; CHRM1 antagonist: -6; CHRM1 PAM: 6; M1 ag: -1

What do the screens show for `COc1ccc(C(=O)NC(=S)NNC(=O)c2ccc3ccccc3n2)cc1`?
TAAR1 antag: -16; TAAR1 agonist: 51*; CHRM1 antagonist: 0; CHRM1 PAM: 1; M1 ag: 3; TAAR1 ag conf: 89*; Ga16 ag counter: 69*; TAAR1 desens: 45; Ga16 antag count: 37*

How did O=C(Nc1ccccc1)Nc1nccs1 do in these assays?
TAAR1 antag: 18; TAAR1 agonist: 47*; CHRM1 antagonist: -3; CHRM1 PAM: 5; M1 ag: -3; TAAR1 ag conf: 85*; Ga16 ag counter: 3; TAAR1 desens: 49*; Ga16 antag count: 7

Results for C=CCN=C1NC(c2ccccc2)C(C(=O)OC)=C(C)N1Cc1cccc(C(F)(F)F)c1 (stereo unspecified) ?
TAAR1 antag: 87*; TAAR1 agonist: 116*; TAAR1 ag conf: 92*; Ga16 ag counter: 61*; TAAR1 desens: 81*; Ga16 antag count: 67*

What do the screens show for `CCOc1ccc2[nH]c3c(NCCO)ncnc3c2c1`?
TAAR1 antag: -2; TAAR1 agonist: 4; CHRM1 antagonist: -8; CHRM1 PAM: 5; M1 ag: -7

Results for Cc1ccc(-c2c(C(=O)N/N=C/c3ccoc3)nnn2-c2nonc2N)cc1 ?
TAAR1 antag: 20; TAAR1 agonist: 73*; CHRM1 antagonist: -9; CHRM1 PAM: 12; M1 ag: 4; TAAR1 ag conf: 87*; Ga16 ag counter: 59*; TAAR1 desens: 14; Ga16 antag count: 6

Results for Cn1c(=O)c(C(=O)NNC(=O)c2cccc(Cl)c2)c(O)c2ccccc21 ?
TAAR1 antag: -5; TAAR1 agonist: 1; CHRM1 antagonist: 2; CHRM1 PAM: 0; M1 ag: -2

What do the screens show for `CCC(=O)N[C@@H]1CC[C@@H](CCNC(=O)Nc2ccc(F)cc2)O[C@@H]1CO`?
TAAR1 antag: 1; TAAR1 agonist: 4

How did CNC(=S)N/N=C/c1c(C)nn(-c2ccccc2)c1Cl do in these assays?
TAAR1 antag: 6; TAAR1 agonist: 1; CHRM1 antagonist: 6; CHRM1 PAM: 0; M1 ag: -4

What do the screens show for `CC(CCc1ccccc1)NC(=O)c1ccccc1C(=O)O` (stereo unspecified)?
TAAR1 antag: -12; TAAR1 agonist: 48*; CHRM1 antagonist: -10; CHRM1 PAM: 8; M1 ag: 5; TAAR1 ag conf: 63*; Ga16 ag counter: 20*; TAAR1 desens: 2; Ga16 antag count: 2

Results for CCCC1=NN2C(=N)/C(=C\c3cc(C)n(Cc4ccccc4)c3C)C(=O)N=C2S1 ?
TAAR1 antag: 101*; TAAR1 agonist: 117*; CHRM1 antagonist: 78*; CHRM1 PAM: -27; M1 ag: 59*; TAAR1 ag conf: 111*; Ga16 ag counter: 96*; TAAR1 desens: 106*; Ga16 antag count: 100*

Screens (PubChem BioAssay)
